Measurements published in ChEMBL document CHEMBL3867488 (ACS Med Chem Lett, 2016).

Experiments:
[1] = molecular target: T1, Oxysterols receptor LXR-alpha (Homo sapiens, UniProt Q13133); test: Agonist activity at human LXR-alpha expressed in African green monkey CV1 cells measured after 18 to 20 hrs by luciferase reporter gene assay relative to pan agonist 1-(2,4-difluorobenzyl)-2-oxo-6-(4-phenoxyphenyl)-4-(trifluoromethyl)-1,2-dihydropyridine-3-carbonitrile; assay type: cell-based; conditions: CV-1, human; read-out: Efficacy
T1 sequence (Q13133 whole entry): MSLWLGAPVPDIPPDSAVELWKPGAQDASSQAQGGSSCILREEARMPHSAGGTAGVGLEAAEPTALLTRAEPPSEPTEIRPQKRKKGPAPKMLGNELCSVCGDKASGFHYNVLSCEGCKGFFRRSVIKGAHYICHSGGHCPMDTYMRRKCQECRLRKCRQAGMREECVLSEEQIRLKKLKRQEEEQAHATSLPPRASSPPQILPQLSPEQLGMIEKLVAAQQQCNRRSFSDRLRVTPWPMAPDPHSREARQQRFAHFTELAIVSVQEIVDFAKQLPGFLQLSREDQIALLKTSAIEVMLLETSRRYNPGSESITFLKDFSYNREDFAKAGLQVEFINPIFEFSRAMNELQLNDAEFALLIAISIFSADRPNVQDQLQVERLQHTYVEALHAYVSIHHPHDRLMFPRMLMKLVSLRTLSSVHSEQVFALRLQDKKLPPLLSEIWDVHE

[2] = system: Cynomolgus monkey; test: In vivo agonist activity at LXR-beta in cynomolgus monkey assessed as ABCG1 gene induction by measuring total RNA level at 1 mg/kg, po qd administered via gavage for 14 days measured after 5 to 6 hrs of last-dose relative to control; assay type: functional, Macaca fascicularis
Procedure, shortened: (§1)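 Cynomolgus monkeys dosed daily for 14 days. ABCG1 mRNA induction measured in blood cells on day 14 and expressed as fold change. Plasma drug concentration taken about 5 h post-dose. Plasma triglycerides also measured against baseline, with significance by ANOVA.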

[3] = molecular target: Alpha-1-acid glycoprotein 1 (Homo sapiens, UniProt P02763); test: Binding affinity to human alpha-1-AGP at 1 uM measured after 4 hrs by equilibrium dialysis method relative to control; assay type: ADME; conditions: isolated protein, 4 h, 1 µM
[4] = system: Cynomolgus monkey; test: In vivo agonist activity at LXR-beta in cynomolgus monkey assessed as ABCG1 gene induction by measuring total RNA level at 3 mg/kg, po qd administered via gavage for 14 days measured after 5 to 6 hrs of last-dose relative to control; assay type: functional, Macaca fascicularis; procedure, shortened: as §1
[5] = molecular target: Albumin (Homo sapiens, UniProt P02768); test: Binding affinity to human serum albumin at 1 uM measured after 4 hrs by equilibrium dialysis method relative to control; assay type: ADME; conditions: isolated protein, 4 h, 1 µM
[6] = Agonist activity at LXR-beta in cynomolgus monkey whole blood assessed as ABCA1 gene induction by measuring ABCA1 mRNA level after 4 hrs by SYBR-Green dye-based Q-PCR analysis; assay type: tissue-based; conditions: Macaca fascicularis
[7] = molecular target: T2, Nuclear receptor subfamily 1 group I member 2 (Homo sapiens, UniProt O75469); test: Agonist activity at human PXR expressed in human HepG2 cells assessed as induction of CYP3A4 measured after 24 hrs by AlamarBlue dye-based luciferase reporter gene assay; assay type: cell-based
T2 sequence (O75469 whole entry): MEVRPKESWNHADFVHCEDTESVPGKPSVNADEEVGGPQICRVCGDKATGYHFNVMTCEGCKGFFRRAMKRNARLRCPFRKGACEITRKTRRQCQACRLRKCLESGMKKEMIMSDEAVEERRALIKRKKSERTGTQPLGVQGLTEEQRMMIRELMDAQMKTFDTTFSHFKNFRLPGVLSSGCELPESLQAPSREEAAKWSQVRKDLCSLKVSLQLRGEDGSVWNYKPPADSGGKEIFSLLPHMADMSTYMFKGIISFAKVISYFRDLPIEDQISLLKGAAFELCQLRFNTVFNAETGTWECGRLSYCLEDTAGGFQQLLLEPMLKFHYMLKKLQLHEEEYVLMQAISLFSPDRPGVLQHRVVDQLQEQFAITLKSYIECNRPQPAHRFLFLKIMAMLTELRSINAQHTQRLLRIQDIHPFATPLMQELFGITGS

[8] = molecular target: T3, Oxysterols receptor LXR-beta (Homo sapiens) (UniProt P55055); test: Agonist activity at human LXR-beta expressed in African green monkey CV1 cells measured after 18 to 20 hrs by luciferase reporter gene assay relative to pan agonist 1-(2,4-difluorobenzyl)-2-oxo-6-(4-phenoxyphenyl)-4-(trifluoromethyl)-1,2-dihydropyridine-3-carbonitrile; assay type: cell-based; conditions: CV-1
T3 sequence (whole entry): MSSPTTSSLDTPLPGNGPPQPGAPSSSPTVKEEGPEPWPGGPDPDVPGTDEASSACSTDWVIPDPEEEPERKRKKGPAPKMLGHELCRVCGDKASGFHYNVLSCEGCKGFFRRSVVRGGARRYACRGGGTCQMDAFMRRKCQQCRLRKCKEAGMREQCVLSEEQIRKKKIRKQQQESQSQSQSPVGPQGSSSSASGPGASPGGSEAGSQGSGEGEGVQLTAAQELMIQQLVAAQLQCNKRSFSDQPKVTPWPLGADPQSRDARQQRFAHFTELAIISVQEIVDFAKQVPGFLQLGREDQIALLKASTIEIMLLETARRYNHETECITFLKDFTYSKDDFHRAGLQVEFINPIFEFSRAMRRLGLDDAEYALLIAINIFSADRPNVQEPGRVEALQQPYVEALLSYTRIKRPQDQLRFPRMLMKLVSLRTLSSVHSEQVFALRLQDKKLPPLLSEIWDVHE

[9] = molecular target: T3, Oxysterols receptor LXR-beta (Homo sapiens); test: Agonist activity at LXR-beta in human whole blood assessed as ABCA1 gene induction by measuring ABCA1 mRNA level after 4 hrs by SYBR-Green dye-based Q-PCR analysis relative to pan agonist 2-(4-(5-(5-cyano-1-(2,4-difluorobenzyl)-6-oxo-4-(trifluoromethyl)-1,6-dihydropyridin-2-yl)thiophen-2-yl)-3-methylphenyl)acetic acid; assay type: tissue-based
[10] = Effect on plasma triglyceride level in cynomolgus monkey at 3 mg/kg, po qd administered via gavage for 14 days measured after 24 hrs of last-dose relative to base line; assay type: ADME, organism-based, Macaca fascicularis; conditions: in vivo
Procedure, shortened: (§2)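 Cynomolgus monkeys dosed daily for 14 days. On day 14, plasma drug concentration was taken 5 h post-dose. Plasma triglycerides were expressed as % elevation over baseline, with significance tested by ANOVA (p < 0.05).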

[11] = molecular target: T3, Oxysterols receptor LXR-beta (Homo sapiens); test: Agonist activity at LXR-beta in human HeLa cells assessed as induction of ABCA1 by beta-galactosidase/luciferase reporter gene assay relative to control; assay type: cell-based
Procedure, shortened: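 HeLa cells carrying endogenous LXRα and LXRβ receptors, transfected with an ABCA1 LXREx3 reporter construct; agonist-driven reporter induction measured.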

[12] = Apparent elimination half life in iv dosed cynomolgus monkey; assay type: ADME, organism-based, Macaca fascicularis; conditions: in vivo
[13] = Plasma concentration in cynomolgus monkey at 1 mg/kg, po qd administered via gavage for 14 days measured after 5 hrs of last-dose by LC/MS/MS analysis; assay type: ADME, organism-based, Macaca fascicularis; procedure, shortened: as §2
[14] = organism: Macaca fascicularis; test: Agonist activity at LXR-beta in cynomolgus monkey whole blood assessed as ABCA1 gene induction by measuring ABCA1 mRNA level after 4 hrs by SYBR-Green dye-based Q-PCR analysis relative to control; assay type: tissue-based
[15] = Plasma concentration in cynomolgus monkey at 3 mg/kg, po qd administered via gavage for 14 days measured after 5 hrs of last-dose by LC/MS/MS analysis; assay type: ADME, organism-based, Macaca fascicularis; procedure, shortened: as §2
[16] = Effect on plasma triglyceride level in cynomolgus monkey at 1 mg/kg, po qd administered via gavage for 14 days measured after 24 hrs of last-dose relative to base line; assay type: ADME, organism-based, Macaca fascicularis; conditions: in vivo; procedure, shortened: as §2
[17] = molecular target: T2, Nuclear receptor subfamily 1 group I member 2; test: Agonist activity at human PXR expressed in human HepG2 cells assessed as induction of CYP3A4 measured after 24 hrs by AlamarBlue dye-based luciferase reporter gene assay relative to control; assay type: cell-based; conditions: hepg2, 24 h
[18] = Plasma concentration in cynomolgus monkey at 10 mg/kg, po qd administered via gavage for 14 days measured after 5 hrs of last-dose by LC/MS/MS analysis; assay type: ADME, organism-based, Macaca fascicularis; procedure, shortened: as §2
[19] = system: Cynomolgus monkey; test: In vivo agonist activity at LXR-beta in cynomolgus monkey assessed as induction of ABCG1 gene at 10 mg/kg/day, po qd administered via gavage for 14 days; assay type: functional, Macaca fascicularis; procedure, shortened: as §1
[20] = Effect on plasma triglyceride level in cynomolgus monkey at 10 mg/kg, po qd administered via gavage for 14 days measured after 24 hrs of last-dose relative to base line; assay type: ADME, organism-based, Macaca fascicularis; conditions: in vivo; procedure, shortened: as §2

Albumin, sequence (P02768 whole entry): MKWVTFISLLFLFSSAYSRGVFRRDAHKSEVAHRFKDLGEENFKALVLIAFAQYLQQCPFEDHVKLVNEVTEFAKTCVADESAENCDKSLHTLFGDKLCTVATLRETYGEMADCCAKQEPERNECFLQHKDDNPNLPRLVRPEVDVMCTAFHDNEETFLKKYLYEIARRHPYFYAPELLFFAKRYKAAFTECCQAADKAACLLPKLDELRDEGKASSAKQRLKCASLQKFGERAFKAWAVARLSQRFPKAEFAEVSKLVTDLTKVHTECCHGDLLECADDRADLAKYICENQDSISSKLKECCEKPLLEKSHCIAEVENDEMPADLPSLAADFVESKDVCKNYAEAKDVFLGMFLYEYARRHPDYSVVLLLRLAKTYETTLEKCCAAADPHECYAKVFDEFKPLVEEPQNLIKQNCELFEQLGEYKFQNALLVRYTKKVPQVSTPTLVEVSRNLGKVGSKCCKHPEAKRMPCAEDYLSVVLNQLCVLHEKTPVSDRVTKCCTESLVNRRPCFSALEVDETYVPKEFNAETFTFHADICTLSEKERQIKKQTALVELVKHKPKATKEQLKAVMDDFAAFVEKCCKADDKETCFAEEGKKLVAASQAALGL
Alpha-1-acid glycoprotein 1, sequence (P02763 whole entry): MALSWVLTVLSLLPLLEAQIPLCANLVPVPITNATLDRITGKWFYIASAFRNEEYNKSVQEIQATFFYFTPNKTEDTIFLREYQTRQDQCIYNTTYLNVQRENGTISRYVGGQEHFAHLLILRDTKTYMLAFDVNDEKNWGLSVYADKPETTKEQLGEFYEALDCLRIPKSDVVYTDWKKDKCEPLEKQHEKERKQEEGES

| Emax [1] [%] | PB [3] [%] | PB [5] [%] | EC50 [6] [nM] | EC50 [7] [nM] | Efficacy [8] [%] | Efficacy [9] [%] | Activity [10] [%] | Efficacy [11] [%] | betat1/2(app) [12] [h] | concentration at 5 h [13] [nM] | concentration at 5 h [15] [nM] | Activity [16] [%] | Activity [17] [%] | concentration at 5 h [18] [nM] | Activity [20] [%] | SMILES | fold change (FC) [2] | fold change (FC) [4] | Efficacy [14] [%] | fold change (FC) [19] |
| --- | --- | --- | --- | --- | --- | --- | --- | --- | --- | --- | --- | --- | --- | --- | --- | --- | --- | --- | --- | --- |
| 12 | 87.6 | 94.4 | 52 | 3000 | 68 | 34 | 58 | 16 | 10 to 12 | 85 | 310 | 2 | 85 | – | – | CC(C)(O)c1cn(-c2ccc(-c3cc(F)c(CO)c(S(C)(=O)=O)c3)cc2)c(C(C)(C)c2cccc(F)c2Cl)n1 | 4 | 10 | 29 | – |
| – | – | – | – | – | – | – | – | – | – | – | – | – | – | 200 | 140 | O=S(=O)(c1ccccc1)N(CC(F)(F)F)c1ccc(C(O)(C(F)(F)F)C(F)(F)F)cc1 [T091317] | – | – | 100 | 6 |
